Consider 89 compounds from PubChem BioAssay AID463104 (Sanford-Burnham Center for Chemical Genomics, 2010).

In all, about 330,000 compounds went through this assay and about 1,100 (0.33%) were called active. The sample holds actives, similar compounds and a random draw of the others, so the mix is not that of the screen. A number with no mark means an inactive call.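 The calls were made as follows: active = versus positive control, 20 µM dose yields 30% or more activation; inactive = the rest.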

The experiment is described as follows: activators of adaptive XBP1 UPR arm, primary screen, cell-based, CHO-XBP1 luciferase reporter, luminescence, uHTS (AID 463104).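 Also: 100% = tunicamycin at 10 µg/mL and 0% = DMSO only wells.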 As to conditions: IRE1-XBP1 UPR activation, at 20 µM, hits give high values, percent of tunicamycin response, DMSO as zero. Summed up:
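Material – CHO cell line with stable XBP1 luciferase reporter · Buffer or medium – F12 plus 10% FBS · Compound – single point, 20 µM final compound, 1% DMSO · Schedule – 16-18 h cell attachment at 37 °C, then 6 h compound exposure · Signal – Steady-Glo luminescence read · Benchmarks – high control tunicamycin 10 µg/mL final, low control DMSO vehicle only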
For orientation: A reporter such as luciferase makes a cellular process visible.
As to `O=C(NC1CC1)c1ccc(-c2ccccc2)cc1`, the activation is 0.87%.
The figure for `N#CC(=C1CCCC1)c1nc(-c2ccc(Cl)cc2)cs1` is -2.04%; for `CCOC(=O)N1CCN(CC(=O)n2c(C)c(C)c3ccccc32)CC1` it is 1.59%; for `O=C(CCCCCn1c(=S)[nH]c2cc3c(cc2c1=O)OCO3)N1CCN(c2ccc(F)cc2)CC1` it is 38.5% (active).
The figure for `COc1cc(NC(=O)c2[nH]cnc2C(N)=O)cc(C(=O)Nc2cccc(C(F)(F)F)c2)c1` is -2.27%; for `CC1CCN(Cc2nc3c(c(=O)n(C)c(=O)n3C)n2CCc2ccccc2)CC1` it is -0.91%.
For `Nc1ccc(S(=O)(=O)Nc2nccc(/C=C/c3ccc(Br)s3)n2)cc1`, the activation was -1.07%.
As for `CCOC(=O)N1CCN(C(=O)c2nn(-c3ccc(C)cc3)c(=O)c3c2c2ccccc2n3C)CC1`, the figure is 34.3% (active).
The figure for `COc1ccc(OC)c(S(=O)(=O)N2CCCC(C(=O)N3CCC(C(N)=O)CC3)C2)c1` (centres undefined) is 0.16%.
As for `CS(=O)(=O)N(CC(=O)N/N=C/c1ccccn1)c1ccc(Oc2ccccc2)cc1`, the figure is 1.21%; as for `CC(C)(C)OC(=O)C[C@@H]1C/C=C\C[C@@H](CC(=O)N[C@H](CO)Cc2ccccc2)C(=O)NC[C@@H](c2ccccc2)OC1=O`, -1.85%; as for `COc1ccccc1N(CC(=O)N/N=C(\C)c1ccccc1O)S(=O)(=O)c1ccc(C)cc1`, -4.87%.
`Cc1ccc(OCC(=O)Nc2ccc(C(=O)O)cc2NC(=O)COc2ccc(C)c(C)c2)cc1C`: the activation was -6.86%.
For the compound `CCN(CC)CCn1c(/N=C/c2cc(Br)ccc2O)nc2ccccc21`, the activation was -2.54%.
The figure for `Clc1ccc(CSc2nnc([C@@H]3CCCN3)o2)cc1` is 0.7%; for `CCOC(=O)c1c(NC(=O)c2ccc(S(=O)(=O)N(C)CC3CCCO3)cc2)sc2c1CC(C)(C)NC2(C)C` (centres undefined) it is -6.05%; for `COc1cc(NC(=O)c2cncc(-c3ccc(C#N)cc3)c2)cc(C(=O)Nc2cccc(C(F)(F)F)c2)c1` it is 125% (active).
The figure for `O=C(NCC1(N2CCCCC2)CCCCC1)c1ccc(NS(=O)(=O)c2ccc(F)cc2)cc1` is 0.16%; for `CC(=O)OCCN(CCCn1c(-c2ccncc2)nc2ccccc21)c1nc(-c2ccc(C)cc2)cs1` it is -1.12%.
As for `Cc1ccc(C)c(NC(=O)c2ccc3nccnc3c2)c1`, the figure is 0.85%; as for `COc1ccc(CNC(=O)/C(C#N)=C/c2cccc(OC)c2OC)cc1`, 36.8% (active); as for `COc1ncnc2c1N=C1CC(C)(C)CC(N)=C1S2`, -0.91%.
Regarding `N#C/C(=C\c1ccc(O)c(O)c1)C(=O)NCc1ccccc1`, the activation is 21.5%.
The figure for `COC(=O)c1sccc1NC(=O)COc1ccc(Cl)cc1` is -0.33%.
The figure for `COCCCNC(=O)[C@H]1N2C(=O)c3ccccc3C2SC1(C)C` (some centres undefined) is 5.98%.
Take `CC(=O)N1CCC(N(C(=O)Nc2ccc(Cl)cc2)C(C)C)CC1`: the activation is 2%.
With `COc1ccc(S(=O)(=O)NCCc2cc3ccc(C)c(C)c3[nH]c2=O)cc1`, the activation is -3.05%.
As for `CCn1c2ccccc2c2cc(NC(=S)N3CCOCC3)ccc21`, the figure is -1.32%; as for `COCCN1C(=O)N[C@@H](CCc2ccccc2)[C@H](C(C)=O)[C@H]1C`, 0.9%.
As for `O=C(NC(=S)Nc1ccc2oc(=O)ccc2c1)c1ccc(-c2cccc(Cl)c2Cl)o1`, the figure is 76.8% (active); as for `CN1CCN(CCCNC(=O)c2ccc(/C=C3\Oc4ccccc4N(Cc4ccc(Cl)cc4)C3=O)cc2)CC1`, 13.7%; as for `Cc1ccc(C)c(N2CCN(C(=O)CCCCCn3c(=S)[nH]c4ccc(N5CCOCC5)cc4c3=O)CC2)c1`, -5.18%.
On to `Cc1ccnc2nc(C(=O)Nc3nnc(-c4ccccc4)o3)nn12`, for which the activation is 2.49%.
For the compound `Cc1cccc(NC(=O)CSC(N)=O)c1C`, the activation was 0.46%.
The figure for `N#Cc1cc([N+](=O)[O-])ccc1Oc1cccc(/C=N/NC(=O)c2ccc(Cl)cc2)c1` is -0.61%.
The figure for `COc1ccc(-c2c(NC(=O)c3ccco3)oc3ccc(Cl)cc3c2=O)cc1` is -2.76%; for `Cc1cccc(C)c1NC(=O)C1(N(C(=O)c2ccccn2)c2ccc(O)cc2)CCCCC1` it is -2.28%; for `Oc1ccc(Br)cc1/C=N/Nc1ccccn1` it is 88.3% (active).
The figure for `Cc1cc(NC(=O)Nc2c[nH]c(=O)[nH]c2=O)ccc1Br` is -0.89%.
Turning to `Cc1noc(C)c1S(=O)(=O)Nc1cc(C(F)(F)F)ccc1N1CCOCC1`, the activation is -0.99%.
As to `COc1cc(C(=O)NC2CCN(C)CC2)ccc1Nc1ncc2c(n1)N(C1CCC(O)CC1)CCC(=O)N2C` (centres undefined), the activation was -2.3%.
As to `O=C(O)CCC(=O)NCc1ccc(C(=O)O)cc1`, the activation was -0.32%.
Take `CCOC(=O)c1c(NC(=O)CCl)sc(C(=O)N(CC)CC)c1C`: the activation is 11.5%.
As for `Cc1ccc(Nc2nc(N)nc(CN3CCN(Cc4ccccc4)CC3)n2)cc1Cl`, the figure is 3.65%.
The figure for `CCOc1ccc(S(=O)(=O)Nc2cccc(C(=O)NCC3(N4CCCCC4)CCCCC3)c2)cc1` is 66.6% (active); for `CCN(CC)C(=O)CSC1c2ccccc2C(=O)N1c1ccccc1` (centres undefined) it is 0.81%; for `Cc1cc(NC(=O)CSc2nc3ccccc3n2CC(C)C)no1` it is -4.54%.
On to `CC1(C)C=C2[C@H]3CC[C@@H]4[C@@]5(C)CCC(=O)C(C)(C)[C@@H]5CC[C@@]4(C)[C@]3(C)CC[C@@]2(C(=O)O)CC1`, for which the activation is 2.72%.
As to `O=C(CNC(=O)c1cccnc1)N/N=C/c1cc(Br)c(O)c(Br)c1`, the activation was -5.3%.
`Cc1cc(NC(=O)CSc2nnc(-c3ccco3)n2N)no1`: the activation was 1.89%.
The figure for `CCc1nc(C)cn1S(=O)(=O)c1cc([N+](=O)[O-])ccc1Cl` is 45.1% (active); for `CCCc1cc(=O)[nH]c2nnc(SCC(=O)Nc3nnc(SCC)s3)n12` it is -0.61%.
As for `COc1ccc(NC(=O)c2nc(-n3nc(C)cc3C)ccc2Cl)cc1Cl`, the figure is -2.77%; as for `CC1CCN(C(=O)COC(=O)c2cc(=O)[nH]c3ccccc23)CC1`, -0.76%; as for `Cc1nc2c(ncn2-c2ccccc2)c(=O)n1NC(=O)CN1CCCC1`, 0.65%.
The figure for `Cc1ccc(S/C(=N\S(=O)(=O)c2ccc(Cl)cc2)c2ccccc2)cc1` is 43.5% (active); for `C=CCO/N=C(\C)c1c(O)c(C)c(-c2ccccc2)n(-c2ccccc2)c1=O` it is -1.96%.
On to `COCCCNc1nc2c(-c3cccc(C)c3)nnn2c2ccc(Cl)cc12`, for which the activation was 26.4%.
The figure for `Cc1ccc(/C=C/C(=O)OCC(=O)Nc2cccnc2Cl)cc1` is -1.42%; for `Cn1c(SCC(=O)N/N=C/c2ccc(O)c(O)c2)nc2ccccc21` it is 20.8%; for `COc1ccc(-c2ccc(CCC(=O)O)n2-c2ccc(O)cc2)cc1` it is -1.71%.
The figure for `CN(c1cccc(NC(=O)Nc2ccc(Cl)cc2)c1)S(C)(=O)=O` is 33.6% (active); for `Cc1ccc(S(=O)(=O)/N=C(/Nc2ccccn2)c2ccc(Cl)cc2)cc1` it is 1.88%.
As for `Cc1nc2cc(NC(=O)CSc3nc4c(C)cccc4cc3C#N)ccc2s1`, the figure is 30.2% (active).
Take `CC1(C)Cc2ccccc2-c2[nH]c(=S)[nH]c(=O)c21`: the activation is -3.14%.
Regarding `CC12CN(NC(=O)c3ccc(Cl)cc3)C3(C#N)CC1CCC23C` (centres undefined), the activation was -2.37%.
As for `Cc1cc(NC(=O)CSc2nc3cc(Cl)ccc3c(=O)n2Cc2ccco2)no1`, the figure is 95.4% (active); as for `O=C(Nc1ccc2nc3n(c(=O)c2c1)CCCC3)c1ccc(Cl)nc1`, 2.35%.
As for `Cc1ccc(-n2ncc3c2CC(C)(C)CC3NC(=O)CCc2cnn(C)c2)cc1` (centres undefined), the figure is -4.76%; as for `CN(CC(=O)Nc1cccc(F)c1)C(=O)C1CSC2(C)CCC(=O)N12` (centres undefined), 2.87%; as for `CC1CCCCC1NC(=O)CN1CCC(O)(c2ccc3c(c2)OCO3)CC1` (centres undefined), -2.34%.
The figure for `CCOc1ccc2nc(Cl)c(C3CC(c4ccccc4)=NN3C(=O)c3cccs3)cc2c1` (centres undefined) is 51.3% (active); for `COc1cc(NC(=O)CSc2nnc3ccc(-c4ccncc4)nn23)cc(OC)c1` it is 4.51%; for `COc1ccccc1C(=O)NCCC(=O)NCC(c1ccco1)N1CCCCC1` (centres undefined) it is -0.9%.
Regarding `Nc1c(NCCc2ccccc2)c2ccccc2oc1=O`, the activation was -1.1%.
With `CC(C)NC(=O)CCCn1c(=S)[nH]c2cc3c(cc2c1=O)OCO3`, the activation was 0.7%.
The figure for `COc1ccc(Nc2cc(C)nc(-n3nc(C)cc3C)n2)cc1` is 121% (active); for `Cc1c(C(=O)Nc2ccccn2)oc2ccc(Br)cc12` it is 0.16%.
As for `O=C1CSC2=NCN(c3ccccc3)CN12`, the figure is 1.38%; as for `CC(=O)c1ccc(Oc2cc(C)nc(-n3nc(C)cc3C)n2)cc1`, 16.4%.
As for `Cc1ccc(Cc2cnc(NC(=O)/C(C#N)=C/c3ccc(-c4cccc([N+](=O)[O-])c4)o3)s2)cc1`, the figure is 131% (active); as for `C=CCn1c(SCc2ccccc2)nc2c1c(=O)[nH]c(=O)n2C`, 5.46%.
With `c1ccc(-c2csc(N3CCc4ccccc4C3)n2)cc1`, the activation was 2.31%.
In the case of `O=C(NCc1ccc(Cl)cc1)C(=O)NCC1CCCN1S(=O)(=O)c1cccs1` (centres undefined), the activation is -4.11%.
As for `COCCNC(=O)c1ccc2c(c1)ncn2-c1ccc(C)c(Cl)c1`, the figure is -1.46%; as for `C=CCNc1nc(N)c([N+](=O)[O-])c(NC2CCCCC2)n1`, 32% (active).
As to `COc1ccc(-c2cc(=O)oc3cc(OCC(=O)N(C)C4CCS(=O)(=O)C4)ccc23)cc1` (centres undefined), the activation is -1.57%.
Take `Nc1nc(CC(=O)CSc2ccc(Cl)cc2)nc(Nc2ccc(F)cc2)n1`: the activation is 75% (active).
On to `CC(C)N(C(=O)[C@H]1C[C@H](CC(=O)NCCC2=CCCCC2)C(=O)N2CCc3c([nH]c4cc(CCC(=O)N(C)C)ccc34)[C@]12C)C(C)C`, for which the activation was -2.39%.
